Data set [1] is described as follows: Metabolic stability in rat hepatocytes. In kind it is in vitro ADME. An outline of the steps:
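Intrinsic clearance was measured in rat hepatocyte incubations and expressed as μL/min/1 × 10^6 cells.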

The target of another data set is T1, Full length MUS81-EME1 (Homo sapiens, UniProt Q96NY9).
T1 sequence (Q96NY9 1-551): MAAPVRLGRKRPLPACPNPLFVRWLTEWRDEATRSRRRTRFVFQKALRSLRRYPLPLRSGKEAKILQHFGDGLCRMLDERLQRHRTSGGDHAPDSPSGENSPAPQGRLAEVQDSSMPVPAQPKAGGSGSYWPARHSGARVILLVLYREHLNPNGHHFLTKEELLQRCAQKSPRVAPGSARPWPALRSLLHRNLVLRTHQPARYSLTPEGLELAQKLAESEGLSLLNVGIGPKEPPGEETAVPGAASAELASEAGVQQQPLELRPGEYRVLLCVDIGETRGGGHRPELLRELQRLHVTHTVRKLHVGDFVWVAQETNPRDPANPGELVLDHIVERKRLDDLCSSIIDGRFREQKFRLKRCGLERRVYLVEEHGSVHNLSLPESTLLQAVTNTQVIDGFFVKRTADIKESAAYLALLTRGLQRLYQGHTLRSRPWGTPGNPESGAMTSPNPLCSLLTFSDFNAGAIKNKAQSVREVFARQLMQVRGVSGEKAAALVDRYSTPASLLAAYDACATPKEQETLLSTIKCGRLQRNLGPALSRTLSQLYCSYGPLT
T1 sequence (Q96AY2 1-570 partner): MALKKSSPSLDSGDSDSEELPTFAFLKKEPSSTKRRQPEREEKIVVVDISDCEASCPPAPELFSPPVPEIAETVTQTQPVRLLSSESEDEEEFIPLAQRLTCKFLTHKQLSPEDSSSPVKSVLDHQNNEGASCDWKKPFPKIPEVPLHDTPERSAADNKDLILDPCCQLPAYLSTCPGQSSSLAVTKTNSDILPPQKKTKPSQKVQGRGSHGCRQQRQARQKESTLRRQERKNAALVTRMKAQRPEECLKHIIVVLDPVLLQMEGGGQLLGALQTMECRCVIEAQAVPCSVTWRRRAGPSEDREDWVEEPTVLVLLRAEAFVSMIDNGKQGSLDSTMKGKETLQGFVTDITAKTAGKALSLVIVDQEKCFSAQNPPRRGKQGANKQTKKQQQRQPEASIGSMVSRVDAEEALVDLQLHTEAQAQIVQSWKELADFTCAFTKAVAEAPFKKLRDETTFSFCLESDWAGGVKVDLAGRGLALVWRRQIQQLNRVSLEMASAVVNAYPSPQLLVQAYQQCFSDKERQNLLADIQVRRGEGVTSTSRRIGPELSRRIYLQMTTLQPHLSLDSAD
The data set is described as follows: MUS81-EME1 biochemical enzyme-inhibition assay. The note with it: for improvement in biochemical activity: compared to 18; for improvement in biochemical activity (IC50): compared with pyrimidinone 15. In outline: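 LE was calculated as 1.37 × pIC50/HAC and LLE as pIC50 − LogD. LogD was measured by shake-flask partition between octanol and water at pH 7.4. IC50 values are the geometric mean ± SEM of at least three determinations.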

The target of data set [2] is safety panel of 22 common off-targets, comprising enzymes, receptors and ion channels (e.g., COX2, PDEs, INSR, GABA, NMDA, CaV-L). As to the kind of experiment: Eurofins SafetyScreen panel of 22 common off-targets. The conditions noted are these: read-out: IC50 against safety panel off-targets. In kind it is biochemical.
The target in data set [3] is T2, MUS81-EME1 heterodimer (MUS81 residues 246-551; EME1 residues 246-570) (Homo sapiens, UniProt Q96NY9).
T2 sequence (Q96NY9 246-551): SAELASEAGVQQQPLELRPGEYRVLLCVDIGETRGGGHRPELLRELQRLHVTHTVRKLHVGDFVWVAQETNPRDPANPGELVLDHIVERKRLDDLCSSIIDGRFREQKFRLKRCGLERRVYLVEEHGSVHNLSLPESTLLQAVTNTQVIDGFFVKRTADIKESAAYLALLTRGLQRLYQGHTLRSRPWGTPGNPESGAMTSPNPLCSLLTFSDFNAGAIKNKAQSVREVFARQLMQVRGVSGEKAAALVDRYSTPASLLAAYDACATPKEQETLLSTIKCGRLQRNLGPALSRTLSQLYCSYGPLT
T2 sequence (Q96AY2 246-570 partner limits assumed): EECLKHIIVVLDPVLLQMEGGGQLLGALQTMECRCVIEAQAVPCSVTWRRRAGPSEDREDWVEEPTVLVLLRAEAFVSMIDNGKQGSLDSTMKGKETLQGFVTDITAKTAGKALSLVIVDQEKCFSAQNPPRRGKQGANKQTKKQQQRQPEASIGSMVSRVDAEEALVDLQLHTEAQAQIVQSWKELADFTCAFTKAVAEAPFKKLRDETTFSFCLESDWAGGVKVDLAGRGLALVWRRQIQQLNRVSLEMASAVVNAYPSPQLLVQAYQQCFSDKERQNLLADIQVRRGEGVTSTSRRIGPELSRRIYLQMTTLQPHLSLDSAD
The data set is described as follows: Surface plasmon resonance. In kind it is binding. The note with it: SPR affinity; for increase in affinity: compared with 5. In outline:
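Kd values for binding to MUS81-EME1 were measured by SPR. Affinities are the geometric mean with geometric standard deviation of at least three determinations.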
Background: SPR reads the build-up and loss of mass on a sensor chip optically.

Results on nine compounds are retold here after publication PMC11247637 (ACS Medicinal Chemistry Letters, 2024).

Structures are written as SMILES.

As usually defined, the IC50 is the midpoint of a concentration-inhibition curve. As to `N#Cc1cc(-c2ccc(C(=O)N3CCNCC3)cc2)ccc1-n1cc(O)c(=O)c(C(=O)O)c1` [Compound 24], in data set [1], the “rHep Clint” value was determined as 10 μL/min/1 × 10^6 cells. The “improvement in biochemical activity” value on Full length MUS81-EME1 is given as “approximately 2 fold”. Further, the IC50 in data set [2] was greater than 100 µM.

As for `O=C(O)c1nc(-c2ccc(N3CCNCC3)cc2)[nH]c(=O)c1O` [Compound 17], the “improvement in biochemical activity (IC50)” value at Full length MUS81-EME1 was roughly 2 fold.

In data set [3] (compared with methyl ester 1), `O=C(O)c1nc(-c2ccccc2)nc(O)c1O` [Compound 5] had an increase in potency of roughly 20 fold. As to `O=C(O)c1nc(-c2ccc3ccccc3c2)[nH]c(=O)c1O` [Compound 12], the increase in affinity in data set [3] is reported as roughly 2 fold. Still for that read-out and setting: then `O=C(O)c1nc(-c2ccc(Cl)cc2)nc(O)c1O` [Compound 10], with roughly 2 fold.

In data set [3], `O=C(O)c1nc(-c2ccc(Br)cc2)nc(O)c1O` [Compound 11] displayed an increase in affinity of roughly 2 fold.

Take `O=C(O)c1cn(-c2ccc(-c3ccc(C(=O)N4CCNCC4)cc3)cc2)cc(O)c1=O` [Compound 23]: in data set [1], the “rHep Clint” value was 11 μL/min/1 × 10^6 cells. Further, the “improvement in biochemical activity” value on Full length MUS81-EME1 is reported as “approximately 2 fold”. On to `O=C(O)c1cn(-c2ccc(-c3ccccc3)cc2)cc(O)c1=O` [Compound 18], for which the “improvement in biochemical activity (IC50)” value at Full length MUS81-EME1 is “approximately 3 fold”. `Cc1nc(C(=O)O)c(O)c(=O)[nH]1` [Compound 6] had a drop in potency in data set [3] (compared with acid 5) of roughly 20 fold.
